Measurements: ChEMBL document CHEMBL1121627, “Structure--activity relationships in a series of novel 3,4-dihydro-4-oxopyrimido[4,5-b]quinoline-2-carboxylic acid antiallergy agents” (1980)
Activity calls are given as the source filed them.

Assays:
Rattus norvegicus [1] = assay: Antiallergic activity against reagin induced passive cutaneous anaphylaxis reaction in rats upon intravenous administration.; type: functional
Procedure, shortened: (§1)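 Rat passive cutaneous anaphylaxis. Just before challenge, controls for antihistamine, antiserotonin or nonspecific blockade are given intradermally: 60 µg histamine dihydrochloride and 0.5 µg serotonin-creatinine sulfate. Challenge is iv, 5 mg egg albumin with 2.5 mg Evan's Blue, given immediately after iv drug or 5 min after oral drug. Site scores are summed per group of 5 or 7 and expressed as % inhibition versus control. ED50 is taken from a by-eye dose-response curve, or from least-squares regression when n is larger.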

Rattus norvegicus [2] = assay: The compound was evaluated for antiallergic activity against reagin induced passive cutaneous anaphylaxis reaction in rats upon peroral administration; highest dose at which the compound was tested and found inactive; type: functional; conditions: po; procedure, shortened: as §1
Rattus norvegicus [3] = assay: The compound was evaluated for antiallergic activity against reagin induced passive cutaneous anaphylaxis reaction in rats upon peroral administration, the dose at which the compound was tested and found inactive; type: functional; conditions: po; procedure, shortened: as §1
Rattus norvegicus [4] = assay: The compound was evaluated for antiallergic activity against reagin induced passive cutaneous anaphylaxis reaction in rats upon peroral administration, pH dependent, more active when administered in solution of pH>/=10; type: functional; conditions: po; procedure, shortened: as §1
Rattus norvegicus [5] = assay: Antiallergic activity against reagin induced passive cutaneous anaphylaxis reaction in rats upon peroral administration.; type: functional; conditions: po; procedure, shortened: as §1
Rattus norvegicus [6] = assay: The compound was evaluated for antiallergic activity against reagin induced passive cutaneous anaphylaxis reaction in rats upon peroral administration; at this dose the compound tested was found inactive; type: functional; conditions: po; procedure, shortened: as §1
Rattus norvegicus [7] = assay: The compound was evaluated for antiallergic activity against reagin induced passive cutaneous anaphylaxis reaction in rats upon peroral administration, at this dose the compound tested was found inactive, and is highly active at the same dose if ad ministered in solution of pH >/=10; type: functional; conditions: po; procedure, shortened: as §1
Rattus norvegicus [8] = assay: The compound was evaluated for antiallergic activity against reagin induced passive cutaneous anaphylaxis reaction in rats upon peroral administration. at this dose the compound tested was found inactive; type: functional; conditions: po; procedure, shortened: as §1
Cavia porcellus = assay: Bronchoconstrictive effect of histamine aerosol in conscious guinea pigs at an iv dose of 30 mg/kg; Bronchoconstrictive effect is unaltered; type: functional, organism-based; parameters: dose 30 mg/kg
Rattus norvegicus [9] = assay: Inhibition of plasma histamine release induced by antigen challenge in rats assively sensitized with homologus antisera at an iv dose of 0.1 mg/kg; type: functional

| Structure (SMILES) | ED50 (Rattus norvegicus [1]) [mg/kg] | ED50 (Rattus norvegicus [5]) [mg/kg] | further results |
| --- | --- | --- | --- |
| CCc1nc(O)c2cc3cc(OC)c(OC)cc3nc2n1 | 3 |  | ED50 (Rattus norvegicus [2]): > 60 mg/kg |
| CCOC(=O)CCCn1c(C(=O)OCC)nc2nc3cc(OC)c(OC)cc3cc2c1=O | 0.1 |  | ED50 (Rattus norvegicus [3]): > 10 mg/kg |
| CCOC(=O)CNC(=O)c1nc(O)c2cc3cc(OC)c(OC)cc3nc2n1 | 6 |  |  |
| CCOC(=O)c1nc(O)c2cc3cc(O)ccc3nc2n1 | 0.7 |  | ED50 (Rattus norvegicus [4]): 10 mg/kg |
| CCNC(=O)c1nc(O)c2cc3ccccc3nc2n1 | 3 |  |  |
| COc1cc2cc3c(O)ncnc3nc2cc1OC | 3 |  |  |
| CCOC(=O)c1nc(O)c2cc3ccc(OC)c(OC)c3nc2n1 | 0.2 | 60 |  |
| CCOC(=O)c1nc(O)c2cc3c(Cl)cccc3nc2n1 | 0.2 | 30 |  |
| COc1cc2cc3c(O)nc(C(N)=O)nc3nc2cc1OC | 3 | 30 |  |
| O=C([O-])c1cc(=O)c2c(OCC(O)COc3cccc4oc(C(=O)[O-])cc(=O)c34)cccc2o1.[Na+].[Na+] [CROMOLYN SODIUM] | 0.8 |  | ED50 (Rattus norvegicus [3]): > 300 mg/kg |
| CCOC(=O)c1nc(O)c2cc3ccccc3nc2n1 | 0.1 | 3 |  |
| CCOC(=O)c1nc(O)c2cc3cc(SC)ccc3nc2n1 | 0.1 | 8 |  |
| CCOC(=O)c1nc(O)c2cc3cc4c(cc3nc2n1)OCO4 | 0.5 | 30 |  |
| CCOC(=O)c1nc(O)c2cc3cc(F)ccc3nc2n1 | 0.3 | 30 |  |
| CCOC(=O)c1nc(O)c2cc3cc(OC)ccc3nc2n1 | 0.03 | 20 |  |
| CCOC(=O)c1nc(O)c2c(-c3ccccc3)c3ccccc3nc2n1 | 0.3 | 10 |  |
| CCOC(=O)c1nc(O)c2cc3ccc(OC)cc3nc2n1 | 0.8 | 10 |  |
| CCOC(=O)c1nc(O)c2cc3cc(OCc4ccccc4)c(OC)cc3nc2n1 | 3 |  | ED50 (Rattus norvegicus [6]): > 10 mg/kg |
| CCOC(=O)c1nc(O)c2cc3cc(OCc4ccccc4)ccc3nc2n1 | 0.9 | 10 |  |

| Structure (SMILES) | ED50 (Rattus norvegicus [1]) [mg/kg] | ED50 (Rattus norvegicus [5]) [mg/kg] | further results |
| --- | --- | --- | --- |
| O=C(O)c1nc2nc3ccccc3cc2c(=O)[nH]1 | 0.2 | 25 |  |
| CCCCOC(=O)c1nc(O)c2cc3cc(O)c(OC)cc3nc2n1 | 0.008 |  | ED50 (Rattus norvegicus [4]): 10 mg/kg |
| COc1cc2cc3c(=O)[nH]c(=O)[nH]c3nc2cc1OC | 3 |  |  |
| CCOC(=O)c1nc(O)c2cc3cc(Sc4ccc(OC)cc4)ccc3nc2n1 | 3 | 30 |  |
| COc1cc2cc3c(O)nc(C(C)=O)nc3nc2cc1OC | 2 |  | ED50 (Rattus norvegicus [2]): > 10 mg/kg |
| CCOC(=O)c1nc(O)c2cc3cc(OC)c(O)cc3nc2n1 | 1 |  | ED50 (Rattus norvegicus [7]): > 3 mg/kg |
| CCOC(=O)c1nc(O)c2cc3cc(OC)c(OCC)cc3nc2n1 | 0.007 | 2 |  |
| CCOC(=O)c1nc(O)c2cc3cc(OC(C)=O)c(OC)cc3nc2n1 | 0.007 |  | ED50 (Rattus norvegicus [4]): 10 mg/kg |
| CCOC(=O)c1nc(O)c2cc3cc([S+](C)[O-])ccc3nc2n1 (centres undefined) | 0.2 | 30 |  |
| CCOC(=O)c1nc(O)c2cc3cc(OC)c(OC)c(OC)c3nc2n1 | 0.8 | 10 |  |
| CCOC(=O)c1nc(O)c2cc3cc(OC)c(OCc4ccccc4)cc3nc2n1 | 0.8 |  | ED50 (Rattus norvegicus [8]): > 30 mg/kg |
| CCOC(=O)c1nc(O)c2cc3cc(Cl)ccc3nc2n1 | 0.4 | 30 |  |
| CCOC(=O)c1nc(O)c2cc3cc(OCC)c(OCC)cc3nc2n1 | 0.01 | 1 |  |
| CCOC(=O)c1nc(O)c2cc3c(OC)ccc(OC)c3nc2n1 | 0.6 | 30 |  |
| CCOC(=O)c1nc(O)c2cc3cc(OCC)c(OC)cc3nc2n1 | 0.002 | 0.3 |  |
| COc1cc2cc3c(O)nc(C(F)(F)F)nc3nc2cc1OC | > 10 |  |  |
| CNC(=O)c1nc(O)c2cc3cc(OC)c(OC)cc3nc2n1 | 3 |  |  |
| CCOC(=O)c1nc(O)c2cc3cc(OC)cc(OC)c3nc2n1 | 0.5 | 30 |  |
| CCOC(=O)c1nc(O)c2cc3cc(OCC)c(OCc4ccccc4)cc3nc2n1 | 0.9 |  | ED50 (Rattus norvegicus [6]): > 30 mg/kg |

| Structure (SMILES) | ED50 (Rattus norvegicus [1]) [mg/kg] | ED50 (Rattus norvegicus [5]) [mg/kg] | further results |
| --- | --- | --- | --- |
| CCCCOC(=O)c1nc(O)c2cc3cc(OC)c(OC)cc3nc2n1 | 0.003 | 10 |  |
| CCOC(=O)c1nc(O)c2cc3ccc(F)cc3nc2n1 | 0.3 | 30 |  |
| CCCCOc1cc2nc3nc(C(=O)OCC)nc(O)c3cc2cc1OCC | 0.3 | 5 |  |
| CCCCOC(=O)c1nc(O)c2cc3ccccc3nc2n1 | 0.06 | 30 |  |
| CCNC(=O)c1nc(O)c2cc3cc(OC)c(OC)cc3nc2n1 | 3 |  |  |
| COc1cc2cc3c(O)nc(C(=O)[O-])nc3nc2cc1OC.[Na+] | 0.005 | 10 |  |
| COc1cc2cc3c(O)nc(C(=O)OCCO)nc3nc2cc1OC | < 0.03 | 10 |  |
| NC(=O)c1nc(O)c2cc3ccccc3nc2n1 | 1.3 | 60 |  |
| CCOC(=O)c1nc2nc3cc(OC)c(OC)cc3cc2c(=O)n1C | 0.8 |  | ED50 (Rattus norvegicus [3]): > 30 mg/kg |
| COc1cc2cc3c(O)nc(C)nc3nc2cc1OC | 0.4 | 1 |  |
| CCOC(=O)c1nc(=O)c2cc3cc(OC)c(OC)cc3nc2[nH]1 [PIROLATE] | 0.007 | 1 | Activity (Cavia porcellus): inactive; inhibition in vivo at 0.1 mg/kg (Rattus norvegicus [9]): 92% |
| COc1cc2cc3c(O)nc(C(=O)NO)nc3nc2cc1OC | < 3 |  | ED50 (Rattus norvegicus [2]): > 60 mg/kg |
| CCOC(=O)Cn1c(C(=O)OCC)nc2nc3cc(OC)c(OC)cc3cc2c1=O | 3 |  |  |
| CCOC(=O)c1nc(O)c2cc3cc(O)c(OC)cc3nc2n1 | 0.001 |  | ED50 (Rattus norvegicus [7]): > 10 mg/kg |
| CCOC(=O)c1nc(O)c2cc3cc4c(cc3nc2n1)OCCO4 | 1 |  |  |
| COc1cc2cc3c(O)nc(-c4ccccc4)nc3nc2cc1OC | 3 |  |  |
| COc1cc2nc3nc(C(=O)O)nc(O)c3cc2cc1O | < 0.01 |  | ED50 (Rattus norvegicus [7]): > 3 mg/kg |
| O=C(O)c1nc(O)c2cc3cc(O)ccc3nc2n1 | 0.01 |  | ED50 (Rattus norvegicus [7]): > 10 mg/kg |
